Test [1] concerns Escherichia coli. Kind of test: Antimicrobial minimum inhibitory concentration against Escherichia coli AB1932-1. The test is classed as functional. The method in brief: (§1)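 Serial twofold tube dilution in tryptose phosphate broth. Each compound was prepared as a 1000 μg/mL aqueous stock and diluted in double-strength broth, then 2×10^5 cells were added. Tubes were incubated aerobically at 37 °C for 24 h. The MIC was taken as the lowest concentration with no visible growth.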

For test [2], the system named is Escherichia coli. Kind of test: Minimum inhibitory concentration against Escherichia coli (Vogel). The test is classed as functional. The method in brief: as §1
The subject of test [3] is Escherichia coli. Kind of test: Antimicrobial minimum inhibitory concentration against Escherichia coli 100/B22. The test is classed as functional. The method in brief: as §1
Test [4] deals with Klebsiella pneumoniae. Kind of test: Minimum inhibitory concentration against Klebsiella pneumonia 39645. The test is classed as functional. The procedure, abridged: as §1
Test [5] deals with Proteus mirabilis. Kind of test: Minimum antimicrobial inhibitory concentration against Proteus mirabilis MGH-1. The format is functional. The method in brief: as §1
Test [6] has as its system Pseudomonas aeruginosa. Kind of test: Minimum antimicrobial inhibitory concentration against Pseudomonas aeruginosa MGH-2. The test is classed as functional. The procedure, abridged: as §1
Test [7] has as its system Staphylococcus aureus. Kind of test: Minimum antimicrobial inhibitory concentration against Staphylococcus aureus. The test is classed as functional. The method in brief: as §1
In test [8] the test system is Streptococcus mutans. Kind of test: Minimum plaque inhibitory concentration using a standard test organism, Streptococcus mutans OMZ-61. The test is classed as functional, organism-based. The procedure, abridged: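 Ceramic hydroxylapatite plates were soaked twice for 1 min each in compound at […] (aqueous), air-dried and rinsed, then hung in sucrose beef-extract medium (pH 7.0) inoculated with late-log S. mutans OMZ-61. Incubation was anaerobic at 37 °C for 24 h, and treatment plus reinoculation were repeated for a second 24 h. Plaque was stained with 1% FD&C Red No. 3 and scored visually. The value is the lowest concentration giving no plaque while medium growth matched control.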

Each structure is given as a SMILES string.

As usually defined, the MIC is the least concentration at which growth counts as inhibited. Low readings indicate inhibition by little substance, high ones a need for much substance. As to `Br.Br.CCCCCCCCCCN=c1ccn(CCCCCCn2ccc(=NCCCCCCCCCC)cc2)cc1`, the MIC in test [1] turned out to be 2 µg/mL; in test [2] it was 2 µg/mL; in test [3] it was 7.8 µg/mL; in test [4], 3.9 µg/mL; in test [5] it was 2 µg/mL; in test [6], 7.8 µg/mL. In addition, in test [7], the MIC came to 1 µg/mL. The compound further had a Concentration in test [8] of 0.01%.
As to `Br.Br.CCCCC(CC)CN=c1ccn(CCCCCCCCCCn2ccc(=NCC(CC)CCCC)cc2)cc1` (configuration not stated), the MIC worked out at 0.4 µg/mL in test [1]; 1.5 µg/mL in test [2]; 0.8 µg/mL in test [3]; 3 µg/mL in test [4]; 12.1 µg/mL in test [5]; 48.4 µg/mL in test [6]. The compound further registered an MIC in test [7] of 0.2 µg/mL. The same compound gave a Concentration in test [8] of 0.003%.
On to `CCCCCCCN=c1ccn(CCCCCCCCn2ccc(=NCCCCCCC)cc2)cc1.Cl.Cl`, for which the MIC was determined as 1 µg/mL in test [1]; 2 µg/mL in test [2]; 2 µg/mL in test [3]; 2 µg/mL in test [4]; 62.6 µg/mL in test [5]; 31.3 µg/mL in test [6]. The compound further yielded an MIC in test [7] of 0.5 µg/mL. In test [8], this compound came in with a Concentration of 0.1%.
In the case of `CCCCCCCCN=c1ccn(CCCCCCn2ccc(=NCCCCCCCC)cc2)cc1.Cl.Cl`, the MIC in test [1] was determined as 0.5 µg/mL; in test [2] it was 1 µg/mL; in test [3] it was 0.5 µg/mL; in test [4] it was 2 µg/mL; in test [5], 15.6 µg/mL; in test [6], 31.3 µg/mL. Also, 0.2 µg/mL was the least that counted as inhibitory in test [7] (MIC). The Concentration in test [8] came to 0.004%.
With `Br.Br.CCCCCCCCCCCCN=c1ccn(CCCCCCCn2ccc(=NCCCCCCCCCCCC)cc2)cc1`, the MIC in test [1] was 62.5 µg/mL; in test [2] it was 62.5 µg/mL; in test [3], 62.5 µg/mL; in test [4] it was more than 62.5 µg/mL; in test [5], 62.5 µg/mL; in test [6], 62.5 µg/mL. Moreover, in test [7], 3.9 µg/mL was the least that counted as inhibitory (MIC). In test [8], the Concentration is 0.1%.
As for `CCCCCCCN=c1ccn(CCCCCCCCCCCCCCn2ccc(=NCCCCCCC)cc2)cc1.Cl.Cl`, the MIC was 1 µg/mL in test [1]; 2 µg/mL in test [2]; 1 µg/mL in test [3]; 3.9 µg/mL in test [4]; 3.9 µg/mL in test [5]; 2 µg/mL in test [6]. The compound further yielded an MIC in test [7] of 1 µg/mL. The Concentration in test [8] worked out at 0.01%.
`CS(=O)(=O)O.CS(=O)(=O)O.Clc1ccc(N=c2ccn(CCCCn3ccc(=Nc4ccc(Cl)cc4)cc3)cc2)cc1`: the MIC in test [1] was 7.8 µg/mL; in test [2], 15.6 µg/mL; in test [3] it was 15.6 µg/mL; in test [4], more than 250 µg/mL; in test [5], more than 250 µg/mL; in test [6] it was more than 125 µg/mL. In test [7], it took 7.8 µg/mL to inhibit growth (MIC). In test [8], the Concentration was more than 1%.
With `Br.Br.CCCCC(CC)CN=c1ccn(CCCCCCn2ccc(=NCC(CC)CCCC)cc2)cc1` (configuration not stated), the MIC was 2 µg/mL in test [1]; 7.8 µg/mL in test [2]; 3.9 µg/mL in test [3]; 125 µg/mL in test [4]; more than 125 µg/mL in test [5]; more than 250 µg/mL in test [6]. The lowest concentration to inhibit growth in test [7] (MIC) was 0.5 µg/mL. For the same compound, the Concentration in test [8] was more than 1%.
Regarding `Br.Br.c1cn(CCCCCn2ccc(=NC3CCCCC3)cc2)ccc1=NC1CCCCC1`, the MIC in test [1], in test [2], in test [3], in test [4], in test [5] and in test [6] was more than 500 µg/mL each time. The compound further registered an MIC in test [7] of 125 µg/mL. In addition, the Concentration in test [8] was more than 1%.
Regarding `Br.Br.CCCCCCCN=c1ccn(CCCCCn2ccc(=NCCCCCCC)cc2)cc1`, the MIC in test [1] is 3.9 µg/mL; in test [2] it was 31.3 µg/mL; in test [3], 7.8 µg/mL; in test [4], 31.3 µg/mL; in test [5], more than 125 µg/mL; in test [6], 125 µg/mL. This compound displayed an MIC in test [7] of 0.5 µg/mL. The Concentration in test [8] was more than 1%.
For the compound `Br.Br.CCCCC(CC)CN=c1ccn(CCCCCCCCn2ccc(=NCC(CC)CCCC)cc2)cc1` (configuration not stated), the MIC in test [1] was 1 µg/mL; in test [2] it was 3.9 µg/mL; in test [3] it was 2 µg/mL; in test [4] it was 7.8 µg/mL; in test [5], 125 µg/mL; in test [6] it was 125 µg/mL. This compound also had an MIC in test [7] of 0.3 µg/mL. The compound further showed a Concentration in test [8] of 0.004%.
As to `Br.Br.c1cn(CCCCn2ccc(=NC3CCCCC3)cc2)ccc1=NC1CCCCC1`, the MIC was 125 µg/mL in test [1]; 125 µg/mL in test [2]; 125 µg/mL in test [3]; more than 500 µg/mL in test [4]; more than 500 µg/mL in test [5]; more than 500 µg/mL in test [6]. In test [7], this compound returned an MIC of 125 µg/mL. The same compound came in with a Concentration in test [8] of more than 1%.
As to `Br.Br.Fc1ccc(N=c2ccn(CCCCCCCCn3ccc(=Nc4ccc(F)cc4)cc3)cc2)cc1`, the MIC in test [1] was 7.8 µg/mL; in test [2], 15.6 µg/mL; in test [3] it was 15.6 µg/mL; in test [4], more than 62.5 µg/mL; in test [5] it was more than 125 µg/mL; in test [6], more than 62.5 µg/mL. In addition, the MIC in test [7] was 2 µg/mL. The compound also registered a Concentration in test [8] of more than 1%.
For the compound `Br.Br.CCCCC(CC)CN=c1ccn(CCCCCCCn2ccc(=NCC(CC)CCCC)cc2)cc1` (configuration not stated), the MIC in test [1] is 3.9 µg/mL; in test [2] it was 3.9 µg/mL; in test [3] it was 3.9 µg/mL; in test [4], 7.8 µg/mL; in test [5] it was more than 125 µg/mL; in test [6], 125 µg/mL. Further, inhibition of growth in test [7] (MIC) required 0.5 µg/mL. In test [8], this compound showed a Concentration of more than 1%.
For the compound `Br.Br.CCCCCCCCCCCCN=c1ccn(CCCCCCCCn2ccc(=NCCCCCCCCCCCC)cc2)cc1`, the MIC in test [1] is 62.5 µg/mL; in test [2], 31.3 µg/mL; in test [3], more than 62.5 µg/mL; in test [4], more than 62.5 µg/mL; in test [5], 62.5 µg/mL; in test [6], more than 62.5 µg/mL. Besides, the MIC in test [7] was determined as 7.8 µg/mL. Also, in test [8], the Concentration came to 0.1%.
Turning to `Br.Br.CCCCCCCCCCCCN=c1ccn(CCCCCCCCCCn2ccc(=NCCCCCCCCCCCC)cc2)cc1`, the MIC in test [1], in test [2], in test [3], in test [4], in test [5] and in test [6] was more than 62.5 µg/mL each time. Moreover, 15.6 µg/mL was the least that counted as inhibitory in test [7] (MIC). Further, the Concentration in test [8] worked out at 0.1%.
In the case of `Br.Br.CCCCCCN=c1ccn(CCCCCCCCCn2ccc(=NCCCCCC)cc2)cc1`, the MIC in test [1] is 2 µg/mL; in test [2], 2 µg/mL; in test [3], 2 µg/mL; in test [4] it was 3.9 µg/mL; in test [5] it was 125 µg/mL; in test [6], 125 µg/mL. In test [7], this compound had an MIC of 0.4 µg/mL. Moreover, the Concentration in test [8] is more than 1%.
`Br.Br.CCCCCCCCCCN=c1ccn(CCCCCCCCCn2ccc(=NCCCCCCCCCC)cc2)cc1`: the MIC in test [1] was found to be 7.8 µg/mL; in test [2] it was 2 µg/mL; in test [3], 3.9 µg/mL; in test [4] it was 15.6 µg/mL; in test [5] it was 7.8 µg/mL; in test [6], 7.8 µg/mL. This compound showed a minimal inhibitory concentration (MIC) in test [7] of 1 µg/mL. The compound also had a Concentration in test [8] of 0.01%.
For `Br.Br.c1cn(CCCCCCn2ccc(=NC3CCCCC3)cc2)ccc1=NC1CCCCC1`, the MIC in test [1] is 125 µg/mL; in test [2], more than 125 µg/mL; in test [3], more than 125 µg/mL; in test [4] it was more than 125 µg/mL; in test [5], more than 125 µg/mL; in test [6], more than 125 µg/mL. This compound came in with an MIC in test [7] of 15.6 µg/mL. In test [8], this compound came in with a Concentration of more than 1%.

Values taken from ChEMBL document CHEMBL1122519, “Bispyridinamines: a new class of topical antimicrobial agents as inhibitors of dental plaque” (1984).
